In ChEMBL document CHEMBL4145650, “Napabucasin and Related Heterocycle-Fused Naphthoquinones as STAT3 Inhibitors with Antiproliferative Activity against Cancer Cells” (J Nat Prod, 2018):
Active and inactive are the calls of the source. The rule behind the calls is not given here.

Assays:
MDA-MB-231 [1] = experiment: Induction of superoxide generation in human MDA-MB-231 cells at 5 umol/L measured after 24 hrs in presence of NQO1 inhibitor dicoumarol by DHE staining based flow cytometry; type: functional, cell-based
In short: (§1)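 Cells were treated with compound at 5 μmol/L or DMSO for 24 h, with or without dicoumarol preincubation (5 μmol/L, 30 min), then stained with DHE for 30 min. 2-OH-DHE fluorescence was read by flow cytometry and expressed relative to vehicle control. At least three independent measurements.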

MDA-MB-231 [2] = experiment: Cell cycle arrest in human MDA-MB-231 cells assessed as accumulation at sub-G0 phase at 3 uM measured after 24 hrs by propidium iodide staining based flow cytometry (reference value: 3%); type: functional
MDA-MB-231 [3] = experiment: Induction of apoptosis in human MDA-MB-231 cells assessed as late apoptotic cells at 10 umol/L measured after 24 hrs by annexin-V-FITC/7-AAD staining based flow cytometric analysis relative to control; type: functional
MDA-MB-231 [4] = experiment: Cell cycle arrest in human MDA-MB-231 cells assessed as accumulation at G2 phase at 3 uM measured after 24 hrs by propidium iodide staining based flow cytometry (reference value: 23%); type: functional
MDA-MB-231 [5] = experiment: Induction of apoptosis in human MDA-MB-231 cells assessed as viable cells at 10 umol/L measured after 8 hrs by annexin-V-FITC/7-AAD staining based flow cytometric analysis (reference value: 97 to 98%); type: functional; details: MDA-MB-231, 8 h, read-out: Activity
MDA-MB-231 [6] = experiment: Cell cycle arrest in human MDA-MB-231 cells assessed as accumulation at G1 phase at 1 uM measured after 24 hrs by propidium iodide staining based flow cytometry (reference value: 62%); type: functional
MDA-MB-231 [7] = experiment: Cell cycle arrest in human MDA-MB-231 cells assessed as accumulation at sub-G0 phase at 30 uM measured after 24 hrs by propidium iodide staining based flow cytometry (reference value: 3%); type: functional
MDA-MB-231 [8] = experiment: Cell cycle arrest in human MDA-MB-231 cells assessed as accumulation at G1 phase at 10 uM measured after 24 hrs by propidium iodide staining based flow cytometry (reference value: 62%); type: functional
MDA-MB-231 [9] = experiment: Induction of apoptosis in human MDA-MB-231 cells assessed as late apoptotic cells at 10 umol/L measured after 6 hrs by annexin-V-FITC/7-AAD staining based flow cytometric analysis relative to control; type: functional
MDA-MB-231 [10] = experiment: Cell cycle arrest in human MDA-MB-231 cells assessed as accumulation at G2 phase at 1 uM measured after 24 hrs by propidium iodide staining based flow cytometry (reference value: 23%); type: functional
MDA-MB-231 [11] = experiment: Antiproliferative activity against human MDA-MB-231 cells measured after 48 hrs by MTT assay; type: functional, cell-based; details: MDA-MB-231, 48 h
In short: (§2)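 Cells kept in 10% FBS medium with penicillin/streptomycin/L-glutamine at 37 °C, 5% CO2 (MDA-MB-231 in DMEM, K562 in RPMI 1640). Viability read by MTT reduction to formazan after 48 h of exposure. IC50 obtained by nonlinear regression against vehicle control, given as mean ±SD of three independent experiments (n = 2 where footnoted).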

MDA-MB-231 [12] = experiment: Induction of apoptosis in human MDA-MB-231 cells assessed as early apoptotic cells at 10 umol/L measured after 6 hrs by annexin-V-FITC/7-AAD staining based flow cytometric analysis relative to control; type: functional
MDA-MB-231 [13] = experiment: Cell cycle arrest in human MDA-MB-231 cells assessed as accumulation at sub-G0 phase at 1 uM measured after 24 hrs by propidium iodide staining based flow cytometry (reference value: 3%); type: functional
MDA-MB-231 [14] = experiment: Cell cycle arrest in human MDA-MB-231 cells assessed as accumulation at G1 phase at 30 uM measured after 24 hrs by propidium iodide staining based flow cytometry (reference value: 62%); type: functional
MDA-MB-231 [15] = experiment: Cell cycle arrest in human MDA-MB-231 cells assessed as accumulation at S phase at 10 uM measured after 24 hrs by propidium iodide staining based flow cytometry (reference value: 12%); type: functional
MDA-MB-231 [16] = experiment: Induction of superoxide generation in human MDA-MB-231 cells at 5 umol/L measured after 24 hrs by DHE staining based flow cytometry; type: functional, cell-based; in short: as §1
MDA-MB-231 [17] = experiment: Cell cycle arrest in human MDA-MB-231 cells assessed as accumulation at sub-G0 phase at 10 uM measured after 24 hrs by propidium iodide staining based flow cytometry (reference value: 3%); type: functional
MDA-MB-231 [18] = experiment: Cell cycle arrest in human MDA-MB-231 cells assessed as accumulation at S phase at 1 uM measured after 24 hrs by propidium iodide staining based flow cytometry (reference value: 12%); type: functional
MDA-MB-231 [19] = experiment: Induction of apoptosis in human MDA-MB-231 cells assessed as early apoptotic cells at 10 umol/L measured after 24 hrs by annexin-V-FITC/7-AAD staining based flow cytometric analysis relative to control; type: functional
K562 [20] = experiment: Antiproliferative activity against human K562 cells measured after 48 hrs by MTT assay; type: functional, cell-based; details: K562, 48 h; in short: as §2
MDA-MB-231 [21] = experiment: Cell cycle arrest in human MDA-MB-231 cells assessed as accumulation at G1 phase at 3 uM measured after 24 hrs by propidium iodide staining based flow cytometry (reference value: 62%); type: functional
MDA-MB-231 [22] = experiment: Induction of apoptosis in human MDA-MB-231 cells assessed as viable cells at 10 umol/L measured after 6 hrs by annexin-V-FITC/7-AAD staining based flow cytometric analysis (reference value: 97 to 98%); type: functional; details: MDA-MB-231, 6 h, read-out: Activity
MDA-MB-231 [23] = experiment: Cell cycle arrest in human MDA-MB-231 cells assessed as accumulation at G2 phase at 10 uM measured after 24 hrs by propidium iodide staining based flow cytometry (reference value: 23%); type: functional
MDA-MB-231 [24] = experiment: Cell cycle arrest in human MDA-MB-231 cells assessed as accumulation at G2 phase at 30 uM measured after 24 hrs by propidium iodide staining based flow cytometry (reference value: 23%); type: functional
MDA-MB-231 [25] = experiment: Induction of apoptosis in human MDA-MB-231 cells assessed as viable cells at 10 umol/L measured after 4 hrs by annexin-V-FITC/7-AAD staining based flow cytometric analysis (reference value: 97 to 98%); type: functional; details: MDA-MB-231, 4 h, read-out: Activity
MDA-MB-231 [26] = experiment: Induction of apoptosis in human MDA-MB-231 cells assessed as late apoptotic cells at 10 umol/L measured after 8 hrs by annexin-V-FITC/7-AAD staining based flow cytometric analysis relative to control; type: functional
MDA-MB-231 [27] = experiment: Induction of apoptosis in human MDA-MB-231 cells assessed as viable cells at 10 umol/L measured after 2 hrs by annexin-V-FITC/7-AAD staining based flow cytometric analysis (reference value: 97 to 98%); type: functional; details: MDA-MB-231, 2 h, read-out: Activity
MDA-MB-231 [28] = experiment: Cell cycle arrest in human MDA-MB-231 cells assessed as accumulation at S phase at 3 uM measured after 24 hrs by propidium iodide staining based flow cytometry (reference value: 12%); type: functional
MDA-MB-231 [29] = experiment: Induction of apoptosis in human MDA-MB-231 cells assessed as viable cells at 10 umol/L measured after 24 hrs by annexin-V-FITC/7-AAD staining based flow cytometric analysis (reference value: 97 to 98%); type: functional; details: MDA-MB-231, 24 h, read-out: Activity
MDA-MB-231 [30] = experiment: Induction of apoptosis in human MDA-MB-231 cells assessed as early apoptotic cells at 10 umol/L measured after 8 hrs by annexin-V-FITC/7-AAD staining based flow cytometric analysis relative to control; type: functional
MDA-MB-231 [31] = experiment: Cell cycle arrest in human MDA-MB-231 cells assessed as accumulation at S phase at 30 uM measured after 24 hrs by propidium iodide staining based flow cytometry (reference value: 12%); type: functional
K562 [32] = experiment: Induction of superoxide generation in human K562 cells at 5 umol/L measured after 24 hrs in presence of NQO1 inhibitor dicoumarol by DHE staining based flow cytometry; type: functional, cell-based; in short: as §1
[33] = molecular target: T1, Signal transducer and activator of transcription 3 (Homo sapiens, UniProt P40763); experiment: Binding affinity to STAT3 in human MDA-MB-231 cells at 100 uM treated for 1 hr followed by thermolysin addition measured after 30 mins by DARTS-Western blot analysis; type: cell-based
In short: (§3)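 A nondenaturing lysate of MDA-MB-231 cells (M-PER with protease and phosphatase inhibitors) was incubated with compound at 100 μmol/L or DMSO for 1 h at room temperature in the dark. TNC buffer pH 8.0 was added, then thermolysin (1:3000 of protein) for 30 min at room temperature; undigested controls were kept. Run on SDS-PAGE with 10 μg protein per lane, then Western blot with anti-STAT3.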

[34] = molecular target: T1, Signal transducer and activator of transcription 3; experiment: Inhibition of STAT3 phosphorylation at Y705 in human MDA-MB-231 cells assessed as reduction in ratio of phosphorylated STAT3 to total STAT3 level after 4 hrs by HTRF assay; type: cell-based
In short: (§4)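 MDA-MB-231 cells (10^5/well) were left to adhere overnight, serum-starved for 4 h in DMEM, then treated with 0.1–30 μmol/L compound (0.5% final DMSO) for 4 h at 37 °C. Lysates were incubated 24 h at room temperature with Eu-cryptate/d2 antibody pairs for phospho-STAT3 (Y705) or total STAT3. The 665/620 nm HTRF ratio was taken and phospho/total normalized. EC50 was obtained by nonlinear regression.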

[35] = molecular target: T1, Signal transducer and activator of transcription 3; experiment: Binding affinity to STAT3 in human MDA-MB-231 cells at 100 uM measured after 1 hr by DARTS-Western blot analysis; type: cell-based; in short: as §3
[36] = molecular target: T1, Signal transducer and activator of transcription 3; experiment: Inhibition of STAT3 phosphorylation at Y705 in human MDA-MB-231 cells after 4 hrs by HTRF assay; type: cell-based; in short: as §4
MDA-MB-231 [37] = experiment: Effect on total STAT3 level in human MDA-MB-231 cells at 0.1 to 30 umol/L after 4 hrs by HTRF assay; type: cell-based; details: mda-mb-231, 4 h; in short: as §4

T1 sequence (P40763 whole entry): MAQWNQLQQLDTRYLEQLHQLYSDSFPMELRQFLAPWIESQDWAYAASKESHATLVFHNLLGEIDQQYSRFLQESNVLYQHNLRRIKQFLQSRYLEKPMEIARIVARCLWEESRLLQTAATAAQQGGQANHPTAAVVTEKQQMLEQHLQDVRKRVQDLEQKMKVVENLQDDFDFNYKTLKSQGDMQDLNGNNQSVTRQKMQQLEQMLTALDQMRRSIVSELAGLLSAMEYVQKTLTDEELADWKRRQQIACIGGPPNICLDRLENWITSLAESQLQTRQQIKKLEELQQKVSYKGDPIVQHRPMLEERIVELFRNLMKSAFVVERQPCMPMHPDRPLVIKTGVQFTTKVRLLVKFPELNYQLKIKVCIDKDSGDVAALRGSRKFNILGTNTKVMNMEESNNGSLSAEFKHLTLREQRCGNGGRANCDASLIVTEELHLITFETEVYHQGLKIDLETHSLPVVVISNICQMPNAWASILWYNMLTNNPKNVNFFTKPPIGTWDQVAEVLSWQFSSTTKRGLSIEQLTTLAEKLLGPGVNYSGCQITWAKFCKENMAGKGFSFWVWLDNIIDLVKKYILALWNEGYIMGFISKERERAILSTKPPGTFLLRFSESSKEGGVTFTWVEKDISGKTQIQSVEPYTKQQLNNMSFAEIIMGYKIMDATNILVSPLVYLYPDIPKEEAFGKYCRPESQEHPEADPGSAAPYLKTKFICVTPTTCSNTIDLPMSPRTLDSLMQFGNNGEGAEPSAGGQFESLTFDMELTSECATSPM

SMILES	Activity (MDA-MB-231 [1])	Activity (MDA-MB-231 [2])	Activity (MDA-MB-231 [3])	Activity (MDA-MB-231 [4])	viability at 10 µM (MDA-MB-231 [5])	Activity (MDA-MB-231 [6])	Activity (MDA-MB-231 [7])	Activity (MDA-MB-231 [8])	Activity (MDA-MB-231 [10])	IC50 (MDA-MB-231 [11])	Activity (MDA-MB-231 [13])	Activity (MDA-MB-231 [14])	Activity (MDA-MB-231 [15])	Activity (MDA-MB-231 [16])	Activity (MDA-MB-231 [17])	Activity (MDA-MB-231 [18])	Activity (MDA-MB-231 [19])	IC50 (K562 [20])	Activity (MDA-MB-231 [21])	viability at 10 µM (MDA-MB-231 [22])	further results
O=C1C(=O)c2ccoc2-c2ccccc21	Active	inactive	54%	25%	87%	64%	inactive	60%	19%	1800 nM	3%	62%	15%	Active	inactive	15%	15%	2800 nM	59%	91%	Activity (MDA-MB-231 [9]): 6%; Activity (MDA-MB-231 [12]): 4%; Activity (MDA-MB-231 [23]): 24%; Activity (MDA-MB-231 [24]): 22%; viability at 10 µM (MDA-MB-231 [25]): 95%; Activity (MDA-MB-231 [26]): 8%; viability at 10 µM (MDA-MB-231 [27]): 96%; Activity (MDA-MB-231 [28]): 15%; viability at 10 µM (MDA-MB-231 [29]): 32%; Activity (MDA-MB-231 [30]): 6%; Activity (MDA-MB-231 [31]): 14%; Activity (K562 [32]): inactive
CC1(C)CCC2=C(O1)C(=O)c1ccccc1C2=O [ALPHA-LAPACHONE]										> 10000 nM								> 10000 nM			
CC(C)=CCC1=C(O)C(=O)c2ccccc2C1=O [LAPACHOL]										> 10000 nM								> 10000 nM			
O=C1c2ccccc2C(=O)c2occc21										> 10000 nM								5200 nM			
CC(=O)c1cc2c(o1)C(=O)c1ccccc1C2=O [NAPABUCASIN]	Active	5%	19%	25%	94%	60%	3%	56%	22%	2100 nM	5%	56%	14%	Active	4%	13%	20%	1000 nM	56%	96%	Activity [33]: Active; EC50 [34]: 1900 nM; Activity [35]: inactive; EC50 [36]: 2000 nM; Activity (MDA-MB-231 [23]): 26%; Activity (MDA-MB-231 [37]): Non-Toxic; Activity (MDA-MB-231 [24]): 26%; viability at 10 µM (MDA-MB-231 [25]): 97%; viability at 10 µM (MDA-MB-231 [27]): 97%; Activity (MDA-MB-231 [28]): 15%; viability at 10 µM (MDA-MB-231 [29]): 62%; Activity (MDA-MB-231 [31]): 15%; Activity (K562 [32]): inactive
